Test results taken from ChEMBL document CHEMBL1255454, “Systematic approach to optimizing specifically targeted antimicrobial peptides against Streptococcus mutans” (2010).
≈ marks a conversion by molar mass, not a printed value. Calls of active or inactive are those of the source. The calls are words filed in the database; no cut-off is given here. Square brackets hold non-standard residues; d marks the D form. Peptide text beside a SMILES is read from it. Aoc = NCCCCCCCC(=O)O

Columns and labels:
[1] = system: Streptococcus mutans; assay: Antimicrobial activity against Streptococcus mutans UA159 after 16 to 20 hrs by broth microdilution assay; assay type: functional
How it was run: (§1)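 Broth microdilution. Twofold peptide dilutions were made in 50% BHI–50% sterile water for oral streptococci and in 1× Mueller-Hinton broth for the other bacteria. First round 500 to 0.97 µg/ml; a second round of 64 to 0.5 µg/ml was run in some cases, reporting its mode. Inoculum ~1 × 10^5 CFU/ml, 37°C for 16–20 h. Read A600; MIC taken as complete inhibition or ≥90% turbidity reduction versus peptide-free control.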

[2] = system: Streptococcus sanguinis; assay: Antimicrobial activity against Streptococcus sanguinis NY101 after 16 to 20 hrs by broth microdilution assay; assay type: functional; how it was run: as §1
[3] = system: Streptococcus mitis; assay: Antimicrobial activity against Streptococcus mitis ATCC 903 after 16 to 20 hrs by broth microdilution assay; assay type: functional; how it was run: as §1
[4] = Antimicrobial activity against Streptococcus gordonii Challis DL1 after 16 to 20 hrs by broth microdilution assay; assay type: functional, Streptococcus gordonii str. Challis; how it was run: as §1
[5] = system: Staphylococcus aureus; assay: Antimicrobial activity against methicillin-resistant Staphylococcus aureus after 16 to 20 hrs by broth microdilution assay; assay type: functional
How it was run: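 MRSA grown aerobically in BHI at 37°C. Broth microdilution: 2-fold peptide dilutions in 1× Mueller-Hinton broth, first round 500 to 0.97 µg/ml; if activity below 62.5 µg/ml, sometimes a second round at 64 to 0.5 µg/ml, reporting the mode. Inoculum ~1 × 10^5 CFU/ml, 37°C for 16-20 h. A600 read. MIC = lowest concentration giving complete inhibition or ≥90% turbidity reduction versus peptide-free control.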

[6] = system: Pseudomonas aeruginosa; assay: Antimicrobial activity against Pseudomonas aeruginosa PAK after 16 to 20 hrs by broth microdilution assay; assay type: functional; how it was run: as §1
[7] = system: Streptococcus mutans; assay: Antimicrobial activity against Streptococcus mutans UA159 assessed as inhibition of bacterial biofilm formation at 25 uM after 3 mins by fluorescence assay; assay type: functional
How it was run: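 S. mutans UA159 overnight culture was diluted 1:5,000 in TH with 1% sucrose and grown as biofilm for 24 h. Biofilms were exposed 3 min at room temperature to 25 µM fluorescein-labelled peptide in HEPES/NaHCO3/NaCl/MgCl2 buffer with 0.1% CTAB, pH 7.4, then washed twice. Green fluorescence images were taken and biofilm-associated green pixels quantified as binding intensity units.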

[8] = system: Enterococcus faecalis; assay: Antimicrobial activity against Enterococcus faecalis after 16 to 20 hrs by broth microdilution assay; assay type: functional; how it was run: as §1
[9] = system: Escherichia coli; assay: Antimicrobial activity against Escherichia coli W3110 after 16 to 20 hrs by broth microdilution assay; assay type: functional; how it was run: as §1

Compound	MIC [1] [µg/mL]	MIC [2] [µg/mL]	MIC [3] [µg/mL]	MIC [4] [µg/mL]	MIC [5] [µg/mL]	MIC [6] [µg/mL]	inhibition [7]	MIC [8] [µg/mL]	MIC [9] [µg/mL]
H-FIKHFIHRFSATLQLLKQLLKLLKQF-NH2	16	16	32	8	62.5	32	–	–	–
H-RWRWRWFSGGFIKHFIHRF-NH2	8	32	32	32	32	62.5	–	–	–
H-RWRRLLKKLHHLLHSATFIKHFIHRF-NH2	8	16	16	16	32	32	Active	–	–
H-FIKHFIHRFSGGRWRWRWF-NH2	8	32	32	32	32	62.5	–	–	–
H-LQLLKQLLKLLKQF-NH2	8	8	16	8	16	8	–	–	–
H-LQLLKQLLKLLKQFSATFIKHFIHRF-NH2	8	16	32	16	32	32	–	–	–
H-FHFHLHF-NH2	8	16	–	–	32	16	Active	16	8
H-RWRWRWFSATFIKHFIHRF-NH2	8	32	16	62.5	62.5	62.5	–	–	–
H-RWRRLLKKLHHLLHSGGFIKHFIHRF-NH2	8	32	32	16	32	32	–	–	–
H-RWRWRWFGGGFIKHFIHRF-NH2	8	32	32	32	32	62.5	–	–	–
CC[C@H](C)[C@H](NC(=O)[C@H](Cc1ccccc1)NC(=O)CCCCCCCNC(=O)[C@H](Cc1ccccc1)NC(=O)[C@H](CCC(N)=O)NC(=O)[C@H](CCCCN)NC(=O)[C@H](CC(C)C)NC(=O)[C@H](CC(C)C)NC(=O)[C@H](CCCCN)NC(=O)[C@H](CC(C)C)NC(=O)[C@H](CC(C)C)NC(=O)[C@H](CCC(N)=O)NC(=O)[C@H](CCCCN)NC(=O)[C@H](CC(C)C)NC(=O)[C@H](CC(C)C)NC(=O)[C@H](CCC(N)=O)NC(=O)[C@@H](N)CC(C)C)C(=O)N[C@@H](CCCCN)C(=O)N[C@@H](Cc1cnc[nH]1)C(=O)N[C@@H](Cc1ccccc1)C(=O)N[C@H](C(=O)N[C@@H](Cc1cnc[nH]1)C(=O)N[C@@H](CCCNC(=N)N)C(=O)N[C@@H](Cc1ccccc1)C(N)=O)[C@@H](C)CC (H-LQLLKQLLKLLKQF[Aoc]FIKHFIHRF-NH2)	8 (≈ 2.59 µM)	32 (≈ 10.3 µM)	32 (≈ 10.3 µM)	16 (≈ 5.17 µM)	62.5 (≈ 20.2 µM)	32 (≈ 10.3 µM)	–	–	–
H-FIKHFIHRFSGGLQLLKQLLKLLKQF-NH2	16	32	62.5	8	32	32	–	–	–
CC[C@H](C)[C@H](NC(=O)[C@H](Cc1ccccc1)NC(=O)[C@H](Cc1cnc[nH]1)NC(=O)[C@H](CCCCN)NC(=O)[C@@H](NC(=O)[C@@H](N)Cc1ccccc1)[C@@H](C)CC)C(=O)N[C@@H](Cc1cnc[nH]1)C(=O)N[C@@H](CCCNC(=N)N)C(=O)N[C@@H](Cc1ccccc1)C(=O)NCCCCCCCC(=O)N[C@@H](CC(C)C)C(=O)N[C@@H](CCC(N)=O)C(=O)N[C@@H](CC(C)C)C(=O)N[C@@H](CC(C)C)C(=O)N[C@@H](CCCCN)C(=O)N[C@@H](CCC(N)=O)C(=O)N[C@@H](CC(C)C)C(=O)N[C@@H](CC(C)C)C(=O)N[C@@H](CCCCN)C(=O)N[C@@H](CC(C)C)C(=O)N[C@@H](CC(C)C)C(=O)N[C@@H](CCCCN)C(=O)N[C@@H](CCC(N)=O)C(=O)N[C@@H](Cc1ccccc1)C(N)=O (H-FIKHFIHRF[Aoc]LQLLKQLLKLLKQF-NH2)	16 (≈ 5.17 µM)	32 (≈ 10.3 µM)	62.5 (≈ 20.2 µM)	32 (≈ 10.3 µM)	62.5 (≈ 20.2 µM)	62.5 (≈ 20.2 µM)	–	–	–
CC[C@H](C)[C@H](NC(=O)[C@H](Cc1ccccc1)NC(=O)CCCCCCCNC(=O)[C@H](Cc1ccccc1)NC(=O)[C@H](Cc1c[nH]c2ccccc12)NC(=O)[C@H](CCCNC(=N)N)NC(=O)[C@H](Cc1c[nH]c2ccccc12)NC(=O)[C@H](CCCNC(=N)N)NC(=O)[C@H](Cc1c[nH]c2ccccc12)NC(=O)[C@@H](N)CCCNC(=N)N)C(=O)N[C@@H](CCCCN)C(=O)N[C@@H](Cc1cnc[nH]1)C(=O)N[C@@H](Cc1ccccc1)C(=O)N[C@H](C(=O)N[C@@H](Cc1cnc[nH]1)C(=O)N[C@@H](CCCNC(=N)N)C(=O)N[C@@H](Cc1ccccc1)C(N)=O)[C@@H](C)CC (H-RWRWRWF[Aoc]FIKHFIHRF-NH2)	32 (≈ 12.5 µM)	32 (≈ 12.5 µM)	32 (≈ 12.5 µM)	62.5 (≈ 24.4 µM)	62.5 (≈ 24.4 µM)	125 (≈ 48.8 µM)	–	–	–
H-FIKHFIHRFSGGRWRRLLKKLHHLLH-NH2	16	16	62.5	32	32	32	–	–	–
H-RWRRLLKKLHHLLH-NH2	8	16	32	16	16	8	–	–	–
CC[C@H](C)[C@H](NC(=O)[C@H](Cc1ccccc1)NC(=O)[C@H](Cc1cnc[nH]1)NC(=O)[C@H](CCCCN)NC(=O)[C@@H](NC(=O)[C@@H](N)Cc1ccccc1)[C@@H](C)CC)C(=O)N[C@@H](Cc1cnc[nH]1)C(=O)N[C@@H](CCCNC(=N)N)C(=O)N[C@@H](Cc1ccccc1)C(=O)NCCCCCCCC(=O)N[C@@H](CCCNC(=N)N)C(=O)N[C@@H](Cc1c[nH]c2ccccc12)C(=O)N[C@@H](CCCNC(=N)N)C(=O)N[C@@H](CCCNC(=N)N)C(=O)N[C@@H](CC(C)C)C(=O)N[C@@H](CC(C)C)C(=O)N[C@@H](CCCCN)C(=O)N[C@@H](CCCCN)C(=O)N[C@@H](CC(C)C)C(=O)N[C@@H](Cc1cnc[nH]1)C(=O)N[C@@H](Cc1cnc[nH]1)C(=O)N[C@@H](CC(C)C)C(=O)N[C@@H](CC(C)C)C(=O)N[C@@H](Cc1cnc[nH]1)C(N)=O (H-FIKHFIHRF[Aoc]RWRRLLKKLHHLLH-NH2)	16 (≈ 4.89 µM)	32 (≈ 9.78 µM)	32 (≈ 9.78 µM)	32 (≈ 9.78 µM)	62.5 (≈ 19.1 µM)	62.5 (≈ 19.1 µM)	Active	–	–
H-IKQLLHFFQRF-NH2	24	62.5	62.5	32	62.5	62.5	–	–	–
H-IKQLLHFFQRFGGGFIKHFIHRF-NH2	8	32	16	32	62.5	125	–	–	–
H-LQLLKQLLKLLKQFSGGFIKHFIHRF-NH2	8	16	32	16	32	32	–	–	–
H-FIKHFIHRFSATRWRRLLKKLHHLLH-NH2	16	32	32	32	16	32	Active	–	–
CC[C@H](C)[C@H](NC(=O)[C@H](Cc1ccccc1)NC(=O)CCCCCCCNC(=O)[C@H](Cc1cnc[nH]1)NC(=O)[C@H](CC(C)C)NC(=O)[C@H](CC(C)C)NC(=O)[C@H](Cc1cnc[nH]1)NC(=O)[C@H](Cc1cnc[nH]1)NC(=O)[C@H](CC(C)C)NC(=O)[C@H](CCCCN)NC(=O)[C@H](CCCCN)NC(=O)[C@H](CC(C)C)NC(=O)[C@H](CC(C)C)NC(=O)[C@H](CCCNC(=N)N)NC(=O)[C@H](CCCNC(=N)N)NC(=O)[C@H](Cc1c[nH]c2ccccc12)NC(=O)[C@@H](N)CCCNC(=N)N)C(=O)N[C@@H](CCCCN)C(=O)N[C@@H](Cc1cnc[nH]1)C(=O)N[C@@H](Cc1ccccc1)C(=O)N[C@H](C(=O)N[C@@H](Cc1cnc[nH]1)C(=O)N[C@@H](CCCNC(=N)N)C(=O)N[C@@H](Cc1ccccc1)C(N)=O)[C@@H](C)CC (H-RWRRLLKKLHHLLH[Aoc]FIKHFIHRF-NH2)	8 (≈ 2.44 µM)	16 (≈ 4.89 µM)	32 (≈ 9.78 µM)	16 (≈ 4.89 µM)	62.5 (≈ 19.1 µM)	32 (≈ 9.78 µM)	–	–	–
H-FKKFWKWFRRFGGGFIKHFIHRF-NH2	8	32	62.5	125	32	125	–	–	–
H-FIKHFIHRFGGGIKQLLHFFQRF-NH2	8	32	16	32	62.5	125	–	–	–
